# Measured values from ChEMBL document CHEMBL1147105, “In vitro and in vivo activities of PD 0305970 and PD 0326448, new bacterial gyrase/topoisomerase inhibitors with potent antibacterial activities versus multidrug-resistant gram-positive and fastidious organism groups” (2007).
# Assays:
# [1] = tested on: Enterococcus faecium; assay: Antibacterial activity against VanB-resistant Enterococcus faecium; format: functional
# Method in brief: (§1)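 Broth microdilution MIC per CLSI guidelines, incubated at 35°C. Cation-adjusted Mueller-Hinton broth for nonfastidious organisms and staphylococci. Streptococci tested in the same broth with 3% lysed horse blood. Anaerobes tested in supplemented Brucella broth inside an anaerobe chamber (5% CO2, 5% H2, 90% N2), read after 48 h. Strains were mainly recent clinical isolates with confirmed identity.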
# [2] = tested on: Corynebacterium sp.; assay: Antibacterial activity against Corynebacterium sp.; format: functional
# Method in brief: (§2)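 Broth microdilution MIC following CLSI guidelines, in cation-adjusted Mueller-Hinton broth containing 3% lysed horse blood, incubated at 35°C. Clinical isolates with identity confirmed. Reported as MIC range, MIC50 and MIC90.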
# [3] = tested on: Moraxella catarrhalis; assay: Antibacterial activity against beta-lactamase positive Moraxella catarrhalis; format: functional
# [4] = tested on: Citrobacter koseri; assay: Antibacterial activity against Citrobacter diversus; format: functional
# Method in brief: (§3)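 Broth microdilution MIC following CLSI guidelines, in cation-adjusted Mueller-Hinton broth, incubated at 35°C. Recent clinical isolates and reference strains, with identity confirmed by automated and standard microbiological methods. Results reported as MIC range, MIC50 and MIC90.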
# [5] = tested on: Citrobacter freundii; assay: Antibacterial activity against Citrobacter freundii; format: functional; method in brief: as §3
# [6] = tested on: Klebsiella aerogenes; assay: Antibacterial activity against Enterobacter aerogenes; format: functional; method in brief: as §3
# [7] = tested on: Enterobacter cloacae; assay: Antibacterial activity against Enterobacter cloacae; format: functional; method in brief: as §3
# [8] = tested on: Escherichia coli; assay: Antibacterial activity against Escherichia coli; format: functional; method in brief: as §3
# [9] = tested on: Klebsiella oxytoca; assay: Antibacterial activity against Klebsiella oxytoca; format: functional; method in brief: as §3
# [10] = tested on: Klebsiella pneumoniae; assay: Antibacterial activity against beta-lactamase positive Klebsiella pneumoniae; format: functional
# Method in brief: (§4)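 MIC by CLSI broth microdilution for nonfastidious organisms, in cation-adjusted Mueller-Hinton broth incubated at 35°C.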
# [11] = tested on: Morganella morganii; assay: Antibacterial activity against Morganella morganii; format: functional; method in brief: as §3
# [12] = tested on: Proteus vulgaris; assay: Antibacterial activity against Proteus vulgaris; format: functional; method in brief: as §3
# [13] = tested on: Salmonella typhimurium; assay: Antibacterial activity against Salmonella enterica serovar Typhimurium; format: functional, Salmonella enterica subsp. enterica serovar Typhimurium; method in brief: as §3
# [14] = tested on: Actinomyces sp.; assay: Antibacterial activity against Actinomyces sp.; format: functional
# [15] = tested on: Peptostreptococcus anaerobius; assay: Antibacterial activity against Peptostreptococcus anaerobius; format: functional
# Method in brief: (§5)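 Anaerobic broth microdilution MIC following CLSI guidelines, in supplemented Brucella broth. Run in an anaerobe chamber under 5% CO2, 5% H2 and 90% N2 at 35°C, and read after 48 h. Reported as MIC range, MIC50 and MIC90.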
# [16] = tested on: Clostridium perfringens; assay: Antibacterial activity against Clostridium perfringens; format: functional; method in brief: as §1
# [17] = tested on: Clostridioides difficile; assay: Antibacterial activity against Clostridium difficile; format: functional; method in brief: as §5
# [18] = tested on: Bacteroides thetaiotaomicron; assay: Antibacterial activity against Bacteroides thetaiotaomicron; format: functional; method in brief: as §5
# [19] = tested on: Bacteroides fragilis; assay: Antibacterial activity against Bacteroides fragilis; format: functional; method in brief: as §5
# [20] = tested on: Staphylococcus aureus; assay: Antibacterial activity against oxacillin-susceptible Staphylococcus aureus; format: functional; method in brief: as §4
# [21] = tested on: Staphylococcus aureus; assay: Antibacterial activity against oxacillin-resistant Staphylococcus aureus; format: functional; method in brief: as §1
# [22] = tested on: Staphylococcus aureus; assay: Antibacterial activity against oxacillin and levofloxacin-resistant Staphylococcus aureus; format: functional; method in brief: as §1
# [23] = tested on: Staphylococcus epidermidis; assay: Antibacterial activity against oxacillin-susceptible Staphylococcus epidermidis; format: functional; method in brief: as §4
# [24] = tested on: Staphylococcus epidermidis; assay: Antibacterial activity against oxacillin-resistant Staphylococcus epidermidis; format: functional; method in brief: as §1
# [25] = tested on: Staphylococcus saprophyticus; assay: Antibacterial activity against Staphylococcus saprophyticus; format: functional; method in brief: as §3
# [26] = tested on: Alloiococcus otitis; assay: Antibacterial activity against Alloiococcus otitidis; format: functional
# Method in brief: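 MIC by broth microdilution following CLSI guidelines, in cation-adjusted Mueller-Hinton broth with 3% lysed horse blood. Incubated at 35°C and read after 48 h. Reported as MIC range, MIC50 and MIC90.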
# [27] = tested on: Streptococcus agalactiae; assay: Antibacterial activity against Streptococcus agalactiae; format: functional; method in brief: as §2
# [28] = tested on: Streptococcus equinus; assay: Antibacterial activity against Streptococcus bovis; format: functional
# Method in brief: (§6)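 Broth microdilution MIC following CLSI guidelines, in cation-adjusted Mueller-Hinton broth with 3% lysed horse blood. Plates incubated at 35°C. Clinical isolates and reference strains, with identity confirmed by standard microbiological methods.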
# [29] = tested on: Streptococcus pneumoniae; assay: Antibacterial activity against penicillin-susceptible Streptococcus pneumoniae; format: functional; method in brief: as §1
# [30] = tested on: Anaerococcus prevotii; assay: Antibacterial activity against Peptostreptococcus prevotii; format: functional; method in brief: as §5
# [31] = tested on: Hoylesella oralis; assay: Antibacterial activity against Prevotella oralis; format: functional; method in brief: as §5
# [32] = tested on: Streptococcus salivarius; assay: Antibacterial activity against Streptococcus salivarius; format: functional; method in brief: as §6
# [33] = tested on: Parabacteroides distasonis; assay: Antimicrobial activity against Bacteroides distasonis; format: functional
# Method in brief: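 Anaerobic broth microdilution MIC following CLSI guidelines, in supplemented Brucella broth. Incubated at 35°C in a chamber under 5% CO2, 5% H2 and 90% N2. Read after 48 h.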
smiles,measurement,setting,value
COc1c(N2CCNC(C)C2)c(F)cc2c(=O)c(C(=O)O)cn(C3CC3)c12 (stereo not given) [GATIFLOXACIN],MIC,[1],2 µg/mL
same,MIC50,[2],0.25 µg/mL
same,MIC90,[2],32 µg/mL
same,MIC50,[3],0.03 µg/mL
same,MIC90,[3],0.06 µg/mL
same,MIC50,[4],0.03 µg/mL
same,MIC90,[4],0.06 µg/mL
same,MIC50,[5],0.25 µg/mL
same,MIC90,[5],16 µg/mL
same,MIC50,[6],1 µg/mL
same,MIC90,[6],32 µg/mL
same,MIC50,[7],0.06 µg/mL
same,MIC90,[7],1 µg/mL
same,MIC50,[8],0.03 µg/mL
same,MIC90,[8],1 µg/mL
same,MIC50,[9],0.03 µg/mL
same,MIC90,[9],1 µg/mL
same,MIC50,[10],1 µg/mL
same,MIC90,[10],16 µg/mL
same,MIC50,[11],0.25 µg/mL
same,MIC90,[11],32 µg/mL
same,MIC,[12],0.06 µg/mL
same,MIC50,[13],0.03 µg/mL
same,MIC90,[13],0.06 µg/mL
same,MIC,[14],0.125 µg/mL
same,MIC,[15],0.06 µg/mL
same,MIC50,[16],0.5 µg/mL
same,MIC90,[16],0.5 µg/mL
same,MIC50,[17],0.5 µg/mL
same,MIC90,[17],0.5 µg/mL
same,MIC50,[18],4 µg/mL
same,MIC90,[18],16 µg/mL
same,MIC50,[19],1 µg/mL
same,MIC90,[19],8 µg/mL
same,MIC50,[20],0.125 µg/mL
same,MIC90,[20],0.125 µg/mL
same,MIC50,[21],4 µg/mL
same,MIC90,[21],8 µg/mL
same,MIC50,[22],8 µg/mL
same,MIC90,[22],16 µg/mL
same,MIC,[23],0.125 µg/mL
same,MIC50,[24],2 µg/mL
same,MIC90,[24],32 µg/mL
same,MIC50,[25],0.25 µg/mL
same,MIC90,[25],0.25 µg/mL
same,MIC50,[26],0.06 µg/mL
same,MIC90,[26],0.06 µg/mL
same,MIC50,[27],0.25 µg/mL
same,MIC90,[27],0.25 µg/mL
same,MIC50,[28],1 µg/mL
same,MIC90,[28],1 µg/mL
same,MIC50,[29],0.25 µg/mL
same,MIC90,[29],0.5 µg/mL
same,MIC,[30],0.06 µg/mL
same,MIC50,[31],0.25 µg/mL
same,MIC90,[31],0.5 µg/mL
same,MIC50,[32],0.5 µg/mL
same,MIC90,[32],0.5 µg/mL
same,MIC50,[33],4 µg/mL
same,MIC90,[33],16 µg/mL
